The subject of assay [1] is RAW264.7. Description: Ability to suppress the production of reactive oxygen intermediates by activated RAW 264.7 macrophages from BALB/c mice at 8 ug/ml. The class given is functional, Mus musculus. Put shortly: (§1)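 RAW 264.7 cells were grown in DMEM with 5% FCS and LPS-activated (1 µg/mL, 24 h). Cells (5 × 10^5 in 0.5 mL) were incubated 24 h with cannabinoids dissolved in ethanol and diluted in Hanks. Luminol and zymosan were then added and chemiluminescence was read immediately. Mean ± SD of three pooled experiments.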

The test system of assay [2] is RAW264.7. Description: Ability to suppress the production of reactive oxygen intermediates by activated RAW 264.7 macrophages from BALB/c mice at 4 ug/ml. It is filed as functional. Put shortly: as §1
Assay [3] relates to Peritoneal macrophage cell. Description: Ability to suppress TNFalpha production by LPS-activated peritoneal macrophages form C57BL/6 mice at 4 ug/ml. As to conditions: Mus musculus. It is filed as functional, cell-based.
Assay [4] deals with Peritoneal macrophage cell. Description: Ability to suppress […] production by LPS-activated peritoneal macrophages form C57BL/6 mice at 8 ug/ml. The class given is functional, cell-based. The following applies: Mus musculus. Put shortly: (§2)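 Elicited peritoneal macrophages were prepared as for TNF. They were exposed to ethanol-dissolved cannabinoids diluted in DMEM, plus LPS 1 µg/mL, for 24 h. Nitrite in 100 µL supernatant was mixed with an equal volume of Griess reagent for 10 min at room temperature and read at 550 nm. Values came from a nitrite standard curve. Mean ± SD of three pooled experiments.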

For assay [5], the system named is Peritoneal macrophage cell. Description: Ability to suppress TNFalpha production by LPS-activated peritoneal macrophages form C57BL/6 mice at 8 ug/ml. It is filed as functional, Mus musculus.
The test system of assay [6] is Peritoneal macrophage cell. Description: Ability to suppress […] production by LPS-activated peritoneal macrophages form C57BL/6 mice at 4 ug/ml. The class given is functional, cell-based. As to conditions: Mus musculus. Put shortly:
as §2

Assay [7] concerns the target Cannabinoid receptor 1 (Rattus norvegicus, UniProt P20272). Description: Displacement of [3H]HU243 from CB1 receptor in Sabra rat brain.
Assay [8] has as its system Peritoneal macrophage cell. Description: Ability to suppress […] production by LPS-activated peritoneal macrophages form C57BL/6 mice at 1 ug/ml. It is filed as functional, cell-based. As to conditions: Mus musculus. Put shortly:
as §2

The structures appear in SMILES notation. Active and inactive are the calls of the source. The rule behind the calls is not given here. Bounds are passed on as bounds.

Chain of Cannabinoid receptor 1 (P20272 whole entry): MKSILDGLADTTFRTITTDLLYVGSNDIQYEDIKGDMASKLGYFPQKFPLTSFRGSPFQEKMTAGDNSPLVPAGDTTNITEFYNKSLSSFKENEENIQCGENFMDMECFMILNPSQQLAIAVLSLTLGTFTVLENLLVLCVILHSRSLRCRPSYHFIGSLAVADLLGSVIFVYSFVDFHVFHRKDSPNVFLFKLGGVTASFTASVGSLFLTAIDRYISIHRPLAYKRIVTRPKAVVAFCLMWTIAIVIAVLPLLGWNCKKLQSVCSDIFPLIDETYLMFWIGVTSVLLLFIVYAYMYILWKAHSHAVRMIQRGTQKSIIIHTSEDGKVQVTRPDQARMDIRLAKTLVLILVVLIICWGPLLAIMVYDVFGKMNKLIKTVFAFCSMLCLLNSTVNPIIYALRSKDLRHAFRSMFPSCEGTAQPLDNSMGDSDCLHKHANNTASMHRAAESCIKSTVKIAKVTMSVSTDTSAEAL

Turning to `C=C(C)[C@@H]1CCC(C)=CC1c1c(O)cc(C(C)(C)CCCCCC)cc1O` (some centres not stated), the Activity is 60% in assay [1] and 73% in assay [5]. Besides, the outcome in assay [2] (Mus musculus), in assay [3], in assay [4] and in assay [6] was Active. The inhibitory constant (Ki) in assay [7] is above 10000 nM.
In the case of `CCCCCCC(C)(C)c1cc(O)c(C2C=C(C)CC[C@H]2C(C)C)c(O)c1` (some centres not stated), the outcome in assay [1] (Mus musculus), in assay [2] (Mus musculus) and in assay [5] (Mus musculus) was inactive. The molecule further showed an inhibition constant Ki in assay [7] of 124 nM.
For the molecule `CCCCCc1cc(O)c(C2C=C(C)CC[C@H]2C(C)C)c(O)c1` (some centres not stated), the result in assay [2] (Mus musculus), in assay [3], in assay [4] and in assay [6] was Active. In assay [7], this molecule returned an inhibition constant Ki above 1000 nM.
In the case of `C=C(C)[C@@H]1CCC(C)CC1c1c(O)cc(CCCCC)cc1O` (some centres not stated), the result in assay [4] and in assay [6] was Active.
Turning to `CCCCCc1cc(O)c(C2CC(C)CC[C@H]2C(C)C)c(O)c1` (some centres not stated), the outcome in assay [2] (Mus musculus), in assay [3], in assay [4], in assay [8] and in assay [6] was Active. In assay [7], this molecule gave a Ki of 145 nM.
With `C=C(C)[C@@H]1CCC(C)=C[C@H]1c1c(O)cc(CCCCC)cc1O` [CANNABIDIOL], the outcome in assay [1] (Mus musculus), in assay [4], in assay [5] (Mus musculus) and in assay [6] was Active. The molecule further showed an Activity in assay [2] of 12%.
As to `CCCCCCC(C)(C)c1cc(O)c(C2CC(C)CC[C@H]2C(C)C)c(O)c1` (some centres not stated), the Activity in assay [1] turned out to be 25%. The result in assay [5] (Mus musculus) was inactive. Also, the Ki in assay [7] was 17 nM.

Values taken from ChEMBL document CHEMBL1149434 (J Med Chem, 2006).
